For six compounds, MIC, Ratio and IC50 results are on record in ChEMBL document CHEMBL3097991, “A novel indigoid anti-tuberculosis agent” (Bioorg Med Chem Lett, 2014).

For assay [1], the system named is Mycobacterium tuberculosis. Put plainly: Antimicrobial activity against Mycobacterium tuberculosis H37Rv in presence of 10% FBS. The format is functional.
Assay [2] deals with Mycobacterium tuberculosis. Put plainly: Antimicrobial activity against Mycobacterium tuberculosis H37Rv in presence of 4% BSA. The format is functional.
In assay [3] the test system is Mycobacterium tuberculosis. Put plainly: Ratio of MIC for Mycobacterium tuberculosis H37Rv in presence of 10% FBS to MIC for Mycobacterium tuberculosis H37Rv. The format is functional.
In assay [4] the test system is Escherichia coli. In words: Antimicrobial activity against Escherichia coli. It counts as functional.
Assay [5] deals with Candida albicans. Put plainly: Antimicrobial activity against Candida albicans. The format is functional.
Assay [6] has as its system Mycobacterium tuberculosis. In words: Antimicrobial activity against Mycobacterium tuberculosis H37Rv infected in african green monkey Vero cells. It counts as functional.
For assay [7], the system named is Staphylococcus aureus. In words: Antimicrobial activity against Staphylococcus aureus. The format is functional.
The subject of assay [8] is Mycobacterium tuberculosis. In words: Ratio of MIC for Mycobacterium tuberculosis H37Rv in presence of 4% BSA to MIC for Mycobacterium tuberculosis H37Rv. It counts as functional.
The test system of assay [9] is Mycobacterium tuberculosis. In words: Antimicrobial activity against Mycobacterium tuberculosis H37Rv by low oxygen recovery assay. The format is functional. The gist of the method:
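MIC determined against M. tuberculosis H37Rv held in the non-replicating phenotype under low oxygen, with growth assessed after recovery.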

Assay [10] concerns Mycobacterium tuberculosis. In words: Ratio of MIC for Mycobacterium tuberculosis H37Rv by low oxygen recovery assay to MIC for Mycobacterium tuberculosis H37Rv. The format is functional.
For assay [11], the system named is Mycolicibacterium smegmatis. In words: Antimicrobial activity against Mycobacterium smegmatis. It counts as functional.
Assay [12] has as its system Vero. Put plainly: Cytotoxicity against african green monkey Vero cells. The format is cell-based. The settings on record: Chlorocebus sabaeus.

SMILES strings stand for the structures. ≈ marks a conversion by molar mass, not a printed value. Bounds are passed on as bounds.

In general, MIC refers to the lowest concentration found to suppress growth. One may read the IC50 as the point on the concentration scale where inhibition reaches its midpoint. Take `O=C1C=Cc2nocc2/C1=C1/Nc2ccccc2C1=O`: the minimum inhibitory concentration (MIC) was 0.57 µM in assay [1]; 2.1 µM in [2]; more than 50 µM in assay [4]; more than 50 µM in assay [5]; 0.57 µM (≈ 0.151 µg/mL) in assay [6]; more than 50 µM in assay [7]. The figures for the MIC in [9] and in assay [11] were 5.3 µM (≈ 1.4 µg/mL) and more than 50 µM, respectively. Moreover, the values for the Ratio in assay [3], in assay [8] and in assay [10] were 1, 3.7 and 10, respectively. The compound further gave an IC50 in [12] of more than 32 µM.

Take `O=C1/C(=C2\Nc3ccccc3C2=O)Nc2ccccc21` [INDIGO]: the MIC in assay [6] is more than 32 µM.

`O=C1Nc2ccccc2/C1=C1/Nc2ccccc2C1=O` [INDIRUBIN] yielded a minimal inhibitory concentration (MIC) in assay [6] of more than 32 µM.

`O=C1Nc2ccccc2/C1=C1\C(=O)Nc2ccccc21` [ISOINDIGO]: the MIC in assay [6] came to 27 µM (≈ 7.08 µg/mL).

In the case of `NNC(=O)c1ccncc1` [ISONIAZID], the minimum inhibitory concentration (MIC) in [1] was 0.24 µM; in [2] it was 0.45 µM; in assay [6], 0.22 µM (≈ 0.0302 µg/mL); in assay [9], more than 100 µM; in assay [11], 18.9 µM (≈ 2.59 µg/mL). This compound also gave a half-maximal inhibitory concentration (IC50) in assay [12] of more than 100 µM.

As to `CO[C@H]1/C=C/O[C@@]2(C)Oc3c(C)c(O)c4c(O)c(c(/C=N/N5CCN(C)CC5)c(O)c4c3C2=O)NC(=O)/C(C)=C\C=C\[C@H](C)[C@H](O)[C@@H](C)[C@@H](O)[C@@H](C)[C@H](OC(C)=O)[C@@H]1C` [RIFAMPIN], the MIC in assay [1] is 0.21 µM; in assay [2], 0.089 µM; in [6], 0.038 µM (≈ 0.0313 µg/mL); in [9] it was 0.49 µM (≈ 0.403 µg/mL); in [11] it was 16.7 µM (≈ 13.7 µg/mL). The same compound displayed a half-inhibitory concentration (IC50) in assay [12] of more than 182 µM.
